# In the library only some 2.8% were active in any assay of this set; here they are far more common.
# NPY-Y1 PAM-ag – NPY-Y1 receptor potentiators or agonists, primary screen, cell-based | Neuropeptide Y receptor type 1 (Homo sapiens), P25929 | NPY-Y1 expressing cells, potentiator/agonist activation | activation, % at 3.6 µM | actives 0.37% (n = 220,000); in the data active = activation above about 33%, passing the limit was not always enough;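 also: cells stimulated with NPY at EC10 then isoproterenol at EC100; 0% = low agonist plus stimulus and 100% = saturating agonist plus stimulus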
# Target sequence (P25929 whole entry, looked up): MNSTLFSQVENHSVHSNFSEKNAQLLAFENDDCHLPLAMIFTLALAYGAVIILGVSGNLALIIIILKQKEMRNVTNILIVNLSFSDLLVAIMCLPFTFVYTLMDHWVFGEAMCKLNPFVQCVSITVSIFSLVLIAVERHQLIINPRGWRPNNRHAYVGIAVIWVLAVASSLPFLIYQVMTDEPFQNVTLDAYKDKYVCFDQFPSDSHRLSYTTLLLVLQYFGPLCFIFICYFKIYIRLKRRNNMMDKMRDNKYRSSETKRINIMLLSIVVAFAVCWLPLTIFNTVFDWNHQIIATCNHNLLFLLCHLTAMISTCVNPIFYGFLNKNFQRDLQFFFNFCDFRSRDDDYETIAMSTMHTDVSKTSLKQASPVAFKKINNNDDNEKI
# EP2 modulator – EP2 receptor modulators, cAMP readout, primary screen, cell-based, HTRF cAMP, PGE2 stimulation | induction, % at 25 µM | actives 0.83% (n = 260,000) | EP2-expressing cells, cAMP HTRF FRET, PGE2 co-stimulation | Prostaglandin E2 receptor EP2 subtype (Homo sapiens), P43116;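 active = compounds whose cAMP rise, as percent of the full-agonist control response, exceeds 60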;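 also: rat C6 glioma line stably carrying human EP2 under a CMV promoter; the protocol text gives 20 µM as final concentration; 100% = response of wells given 1 µM PGE2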
# NPY2 pot ag – NPY-Y2 potentiators or agonists, primary screen, cell-based | Neuropeptide Y receptor type 2 (Homo sapiens), P49146 | cells expressing NPY-Y2, potentiator/agonist read-out | activation, % at 3.6 µM | actives 0.45% (n = 220,000); in the data active = activation above about 27%;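 also: cells stimulated with NPY near EC25 plus isoproterenol at EC100; 0% = vehicle plus submaximal agonist and 100% = vehicle plus saturating agonist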
# PGE2 EP2 inh – human EP2 receptor antagonists, primary screen, TR-FRET cAMP, C6 glioma cells | inhibition, % at 25 µM | actives 0.52% (n = 260,000) | Prostaglandin E2 receptor EP2 subtype (Homo sapiens), P43116 | C6 glioma cells expressing human EP2; cells stimulated with saturating PGE2;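 active = percent inhibition above 40 after rounding to a whole number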;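 also: rat C6 glioma host cells with rolipram phosphodiesterase inhibitor present; the protocol text gives 20 µM as final concentration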
# NPY Y1 blocker – NPY-Y1 receptor antagonists, primary screen, cell-based; actives 1% (n = 200,000); inhibition, % at 3.6 µM; HEK293-CNG Y1 cells, membrane potential fluorescence; NPY at EC95, then isoproterenol; Neuropeptide Y receptor type 1 (Homo sapiens), P25929;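 active = inhibition above the campaign mean inhibition of all tested compounds plus 3 SD, cut at about 20% in these data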;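 also: 0% = DMSO wells given NPY plus isoproterenol and 100% = isoproterenol alone without NPY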
#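 Benchmarks – high control isoproterenol alone, low control NPY with isoproterenol · Material – HEK293 Y1/CNG channel cell line · Times – dye 3 h, compound 60 min room temperature, stimulation 45 min · Probe or stimulus – NPY (25 nM), isoproterenol (1 µM), Ro 20-1724 (25 µM) · Evaluation – % inhibition of NPY effect · Signal – fluorescence, membrane potential probe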
# NPY-Y2 antag – NPY-Y2 receptor antagonists, primary screen, cell-based. NPY-Y2 expressing cells, antagonist mode. inhibition, % at 2.7 µM. actives 0.99% (n = 140,000); in the data active = inhibition above about 17%;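 also: 0% = vehicle with agonist challenge and 100% = reference antagonist with challenge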
# * hit, by the source's call; nt = no result given.
SMILES,NPY-Y1 PAM-ag,EP2 modulator,NPY2 pot ag,PGE2 EP2 inh,NPY Y1 blocker,NPY-Y2 antag
Cc1ccc(OCC(=O)NC(=S)Nc2ccc3c4c(cccc24)CC3)cc1,-6,62*,-1,20,6,13
CCC(=O)OCCn1c(=O)c2cc3c(=O)n(CCOC(=O)CC)c(=O)c3cc2c1=O,-23,-10,8,95*,-1,-2
COc1ccc2[nH]c(=O)c(CN(Cc3ccccc3)C(c3nnnn3C3CCCC3)C(C)C)cc2c1 (stereo not drawn),nt,39,nt,7,nt,nt
O=C(NCCO)C(=O)c1c(-c2ccc(Cl)cc2)cc2ccccn12,-9,-6,-15,6,-3,nt
COc1ccc(Nc2c([N+](=O)[O-])ccc3c2=NC2(CCCCC2)N=3)cc1,44*,21,38*,3,-15,nt
COc1cc(C2NC(=O)NC3=C2C(=O)N(CCN2CCCC2)C3)ccc1O (stereo not drawn),nt,12,nt,7,nt,nt
Cc1ccc(SC(c2ccc(C)cc2)C(Cn2cncn2)C(=O)c2ccccc2)cc1 (stereo not drawn),0,28,-7,7,3,10
COC(=O)Cc1c[nH]c2cccc(OCC(O)CN(Cc3ccccc3)C(C)C)c12 (stereo not drawn),97*,-12,90*,4,-14,4
CCC(CN1CCC(C)CC1)NC(=O)Cc1sc(C)nc1-c1ccccc1 (stereo not drawn),nt,-14,nt,10,nt,nt
COC(=O)c1c(NC(=O)Cc2cccs2)sc(C(=O)Nc2cccc(OC)c2)c1C,nt,-4,nt,9,nt,nt
CNc1nc(OCC(F)(F)F)nc(N2CCOCC2)n1,-16,33,14,13,-1,-1
O=C(Nc1ccccc1)C1C2CCC3C(CCC21)C3(Cl)Cl (stereo not drawn),-1,17,-17,10,21*,14
Cn1c(=O)c2cc(S(=O)(=O)NC3(c4ccc(F)cc4)CC3)ccc2n(C)c1=O,nt,-58,nt,9,nt,nt
Cn1c(C(=O)OC(C(=O)NCC2CCCO2)c2ccccn2)cc2sccc21 (stereo not drawn),nt,-33,nt,14,nt,nt
C=CCN1C(=Nc2cccnc2)SCC1(O)c1ccc(C)cc1 (stereo not drawn),-5,32,31,11,20,21*
COc1ccc(CCNC(=O)c2ccc(-c3ccccc3Cl)o2)cc1OC,nt,-87,nt,62*,nt,nt
Cc1cc2cc(CN(C(=S)NCC3CCCO3)C3CCCCC3)c(=O)[nH]c2cc1C (stereo not drawn),nt,-35,nt,14,nt,nt
Oc1ccc(/C=N/Nc2cccc3cccnc23)c(O)c1,13,-16,2,51*,-4,-3
Cc1cc(C)c(C(=O)/C=C/c2ccc(C(C)C)cc2)c(=O)[nH]1,-7,3,-5,83*,1,4
Cc1ccc(C(C(=O)NC2CCCCC2)N(Cc2ccco2)C(=O)Cn2cnc3ccccc32)cc1 (stereo not drawn),-65,33,-42,20,34*,75*
O=C(c1cccnc1)C1CCN(C(=O)C2CCCC2)CC1,nt,-8,nt,nt,nt,nt
CCCC(c1nnnn1Cc1ccc(F)cc1)N1CCN(C2CCCCC2)CC1 (stereo not drawn),-17,12,-6,8,23*,31*
Cc1ccc2c(c1)c1nc3ccccc3nc1n2CC(N)=O,nt,15,nt,13,nt,nt
NC(=O)c1sc2nc(N3CCOCC3)c3c(c2c1N)CCCC3,-9,26,1,22,2,4
COc1ccc(NC(=O)Cc2nc3ccccc3[nH]2)cc1,-49,13,-23,-4,13,22*
SMILES,NPY-Y1 PAM-ag,EP2 modulator,NPY2 pot ag,PGE2 EP2 inh,NPY Y1 blocker,NPY-Y2 antag
O=C(CSc1nnc2n(C3CCCC3)c(=O)c3ccccc3n12)N1CCCCCC1,92*,53,86*,8,-10,3
Cc1cc(N2CCCCC2)n2nc(C)c(-c3ccccc3)c2n1,-16,56,6,7,2,-1
CN(Cc1ccccc1)CC(O)COc1ccc(CNCCc2cccnc2)cc1 (stereo not drawn),-8,-2,-7,3,14,nt
Nc1ccc(N=Nc2ccccc2)c2ccccc12,50*,-2,56*,10,nt,nt
O=C1c2ccccc2C(Nc2cccc(C(F)(F)F)c2)N1Cc1ccco1 (stereo not drawn),-8,61*,-1,21,14,11
O=C(NC1CCCCC1)C(c1ccccc1F)N(Cc1ccco1)C(=O)Cn1nnc2ccccc21 (stereo not drawn),-84,25,-35,nt,72*,57*
O[C@@H](c1cc(C(F)(F)F)nc2c(Cl)cc(Cl)cc12)[C@@H]1CCCCN1,nt,14,nt,58*,nt,nt
Cc1cc(C)c2c(-n3cccc3)nn(C)c2n1,8,14,7,7,-4,1
Oc1ccccc1Nc1nc(NCc2ccco2)c2ccccc2n1,-16,-28,19,23,nt,nt
CCOc1ccc2nc(SCC(=O)Nc3ccc4c(c3)OCCO4)c(C)cc2c1,nt,-36,nt,16,nt,nt
CCOc1ccccc1N1CCN(C2=C(NS(=O)(=O)c3cccs3)C(=O)c3ccccc3C2=O)CC1,50*,-22,43*,20,-14,-12
COc1ccc(OCCn2cc(C3C(C#N)=C(N)Oc4n[nH]c(C)c43)c3ccccc32)cc1 (stereo not drawn),nt,-29,nt,9,nt,nt
O=C(CNCc1ccccc1)Nc1ccc2c(c1)OCO2,nt,-30,nt,6,nt,nt
CCOc1ccc(-n2c(=S)sc3c(=O)[nH]c(SCC(=O)N4CCC(C)CC4)nc32)cc1,-9,62*,-3,-2,4,3
CCCOc1ccc2ccccc2c1/C=N/n1c(C)nnc1-n1nc(C)cc1C,-17,3,0,5,29*,26*
Cc1noc(-c2ccccc2OC(=O)c2ccccc2)n1,6,64*,-2,6,0,4
Cc1nnc(NC(=O)CSc2nc(C(C)C)nc3sc4c(c23)CCC(C)C4)s1 (stereo not drawn),nt,18,nt,6,nt,nt
CCCCCn1c(=N)n(CC(O)COc2ccccc2OC)c2ccccc21 (stereo not drawn),-76,-18,-28,16,25*,35*
Oc1ccc(-c2csc(-c3cccnc3)n2)c(O)c1,-7,-9,0,7,-3,nt
Cc1cc(C(=O)OCC(=O)c2ccc(F)cc2)c2ccccc2n1,nt,-14,nt,7,nt,nt
COCCn1c(=NC(=O)C2COc3ccccc3O2)sc2cc(S(N)(=O)=O)ccc21 (stereo not drawn),4,-51,-1,58*,6,10
N#Cc1nc2c(C#N)c(N)n(CCN3CCOCC3)c2nc1C#N,nt,-31,nt,9,nt,nt
Cc1ccccc1OC1C(=O)N(C2CCCC2)C1c1ccc2c(c1)OCO2 (stereo not drawn),nt,61*,nt,9,nt,nt
O=C1COc2ccc(N3C(=O)C=CC3=O)cc2N1,-11,-34,9,46*,1,nt
COc1cccc(CNCCc2c[nH]c3ccccc23)c1OCc1ccccc1,-51,-10,-15,11,50*,24*
O=c1c2cnn(-c3ccccc3)c2ncn1Cc1ccco1,15,11,5,10,-2,4
COc1ccc(Nc2ccnc3ccccc23)cc1,-10,6,0,13,15,4

# High-throughput results (PubChem BioAssay)
